From ChEMBL document CHEMBL5712917, “G9a regulates tumorigenicity and stemness through genome-wide DNA methylation reprogramming in non-small cell lung cancer” (Clin Epigenetics, 2020)
Activity calls are given as the source filed them.

How the values were obtained:
LCSC-4 [1] = test: Antitumor activity against human LCSC-4 cells xenografted in NOD-SCID mouse assessed as suppression of tumor volume at 10 mg/kg, ip administered for 8 weeks; type: functional, organism-based
Method in brief: (§1)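 NOD-SCID mice given 100,000 single cells from dissociated wild-type TIC spheres subcutaneously. Established tumors split into vehicle or 10 mg/kg inhibitor groups, dosed intraperitoneally for 8 weeks. Tumor size measured weekly and tumor weight taken at euthanasia. Tumors fixed in 10% formaldehyde and stained by IHC (×20) for G9A, H3K9Me2, FOXP1 and SP5; t test.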

LCSC-1 [2] = test: Antitumor activity against human LCSC-1 cells assessed as decrease in tumor sphere formation at 10 uM for 72 hrs; type: functional, cell-based
Method in brief: (§2)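 Single cells from accutase-dissociated tumorspheres, 50,000–100,000 per well, grown in serum-free sphere medium (B-27, EGF, FGF, heparin). Exposed to 10 μM inhibitor at 37 °C for 72 h, then imaged. Sphere-forming capacity was scored by sphere size, and treated cells were compared with control by t test.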

LCSC-2 (human) [3] = test: Antitumor activity against human LCSC-2 cells xenografted in NOD-SCID mouse assessed as decrease in G9a expression at 10 mg/kg, ip administered for 8 weeks by immunohistochemical staining assay
LCSC-4 [4] = test: Antitumor activity against human LCSC-4 cells xenografted in NOD-SCID mouse assessed as decrease in H3K9Me2 expression at 10 mg/kg, ip administered for 8 weeks by immunohistochemical staining assay; type: functional, organism-based; method in brief: as §1
LCSC-4 [5] = test: Antitumor activity against human LCSC-4 cell assessed as decrease in cell proliferation at 10 uM for 72 hrs by CCK-8 assay; type: functional, cell-based
Method in brief: (§3)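 TIC spheres dissociated to single cells with accutase and grown in serum-free DMEM/F12 with B-27, 25 ng/ml EGF, 25 ng/ml FGF and heparin. Cells were treated with 10 μM inhibitor at 37 °C for 72 h in 96-well format. CCK-8 solution was then added for 1–4 h and absorbance read at 450 nm. Groups compared against control by t test.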

LCSC-4 [6] = test: Antitumor activity against human LCSC-4 cells xenografted in NOD-SCID mouse assessed as increase in SP5 expression at 10 mg/kg, ip administered for 8 weeks by immunohistochemical staining assay; type: functional, organism-based; method in brief: as §1
LCSC-4 [7] = test: Antitumor activity against human LCSC-4 cells assessed as increase in CDYL2 expression by Western blot analysis; type: functional, cell-based
Method in brief: (§4)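 Western blot on TICs exposed to G9A inhibitor. Cells lysed in 2X SDS buffer; 10 μl lysate or 20 μg protein run on 4–12% SDS-PAGE, transferred to PVDF, blocked in 5% non-fat milk/TBST, then probed with primary and secondary antibodies against each target protein.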

LCSC-4 [8] = test: Antitumor activity against human LCSC-4 cells assessed as increase in ROBO1 expression by Western blot analysis; type: functional, cell-based; method in brief: as §4
LCSC-2 [9] = test: Antitumor activity against human LCSC-2 cells assessed as decrease in tumor sphere formation at 10 uM for 72 hrs; type: functional, cell-based; method in brief: as §2
LCSC-4 [10] = test: Antitumor activity against human LCSC-4 cells assessed as increase in FOXP1 expression by Western blot analysis; type: functional, cell-based; method in brief: as §4
LCSC-2 [11] = test: Antitumor activity against human LCSC-2 cells assessed as increase in SP5 expression by Western blot analysis; type: functional, cell-based; method in brief: as §4
LCSC-2 [12] = test: Antitumor activity against human LCSC-2 cells assessed as increase in STAMBPL1 expression by Western blot analysis; type: functional, cell-based; method in brief: as §4
LCSC-2 [13] = test: Antitumor activity against human LCSC-2 cells assessed as decrease in cell proliferation at 10 uM for 72 hrs by CCK-8 assay; type: functional, cell-based; method in brief: as §3
LCSC-4 [14] = test: Antitumor activity against human LCSC-4 cells assessed as increase in SP5 expression by Western blot analysis; type: functional, cell-based; method in brief: as §4
LCSC-2 (human) [15] = test: Antitumor activity against human LCSC-2 cells xenografted in NOD-SCID mouse assessed as increase in SP5 expression at 10 mg/kg, ip administered for 8 weeks by immunohistochemical staining assay
LCSC-4 [16] = test: Antitumor activity against human LCSC-4 cells assessed as increase in STAMBPL1 expression by Western blot analysis; type: functional, cell-based; method in brief: as §4
LCSC-2 [17] = test: Antitumor activity against human LCSC-2 cells assessed as increase in DPP4 expression by Western blot analysis; type: functional, cell-based; method in brief: as §4
LCSC-4 [18] = test: Antitumor activity against human LCSC-4 cells xenografted in NOD-SCID mouse assessed as decrease in G9a expression at 10 mg/kg, ip administered for 8 weeks by immunohistochemical staining assay; type: functional, organism-based; method in brief: as §1
LCSC-4 [19] = test: Antitumor activity against human LCSC-4 cells xenografted in NOD-SCID mouse assessed as increase in FOXP1 expression at 10 mg/kg, ip administered for 8 weeks by immunohistochemical staining assay; type: functional, organism-based; method in brief: as §1
LCSC-2 (human) [20] = test: Antitumor activity against human LCSC-2 cells xenografted in NOD-SCID mouse assessed as suppression of tumor volume at 10 mg/kg, ip administered for 8 weeks
LCSC-2 (human) [21] = test: Antitumor activity against human LCSC-2 cells xenografted in NOD-SCID mouse assessed as increase in FOXP1 expression at 10 mg/kg, ip administered for 8 weeks by immunohistochemical staining assay
LCSC-2 [22] = test: Antitumor activity against human LCSC-2 cells assessed as increase in FOXP1 expression by Western blot analysis; type: functional, cell-based; method in brief: as §4
LCSC-2 [23] = test: Antitumor activity against human LCSC-2 cells assessed as increase in ROBO1 expression by Western blot analysis; type: functional, cell-based; method in brief: as §4
LCSC-4 [24] = test: Antitumor activity against human LCSC-4 cells assessed as decrease in tumor sphere formation at 10 uM for 72 hrs; type: functional, cell-based; method in brief: as §2
LCSC-1 [25] = test: Antitumor activity against human LCSC-1 cells assessed as decrease in cell proliferation at 10 uM for 72 hrs by CCK-8 assay; type: functional, cell-based; method in brief: as §3
LCSC-4 [26] = test: Antitumor activity against human LCSC-4 cells assessed as increase in DPP4 expression by Western blot analysis; type: functional, cell-based; method in brief: as §4
LCSC-2 [27] = test: Antitumor activity against human LCSC-2 cells assessed as increase in CDYL2 expression by Western blot analysis; type: functional, cell-based; method in brief: as §4
LCSC-2 (human) [28] = test: Antitumor activity against human LCSC-2 cells xenografted in NOD-SCID mouse assessed as decrease in H3K9Me2 expression at 10 mg/kg, ip administered for 8 weeks by immunohistochemical staining assay

Measured: Activity

COc1cc2c(NC3CCN(C(C)C)CC3)nc(N3CCC(F)(F)CC3)nc2cc1OCCCN1CCCC1
active: all assays above
